Laboratory results from ChEMBL document CHEMBL1817631, “Synthesis and characterization of tritylthioethanamine derivatives with potent KSP inhibitory activity” (Bioorg Med Chem, 2011).
Active and inactive are the calls of the source. No cut-off for these calls is given here.

Key:
[1] = molecular target: T1, Kinesin-like protein Klp61F (Drosophila melanogaster) (UniProt P46863); experiment: Inhibition of Drosophila melanogaster Klp61F in S2 cells at 100 uM up to 7 hrs by immunofluorescence analysis; assay type: cell-based
T1 sequence (whole entry): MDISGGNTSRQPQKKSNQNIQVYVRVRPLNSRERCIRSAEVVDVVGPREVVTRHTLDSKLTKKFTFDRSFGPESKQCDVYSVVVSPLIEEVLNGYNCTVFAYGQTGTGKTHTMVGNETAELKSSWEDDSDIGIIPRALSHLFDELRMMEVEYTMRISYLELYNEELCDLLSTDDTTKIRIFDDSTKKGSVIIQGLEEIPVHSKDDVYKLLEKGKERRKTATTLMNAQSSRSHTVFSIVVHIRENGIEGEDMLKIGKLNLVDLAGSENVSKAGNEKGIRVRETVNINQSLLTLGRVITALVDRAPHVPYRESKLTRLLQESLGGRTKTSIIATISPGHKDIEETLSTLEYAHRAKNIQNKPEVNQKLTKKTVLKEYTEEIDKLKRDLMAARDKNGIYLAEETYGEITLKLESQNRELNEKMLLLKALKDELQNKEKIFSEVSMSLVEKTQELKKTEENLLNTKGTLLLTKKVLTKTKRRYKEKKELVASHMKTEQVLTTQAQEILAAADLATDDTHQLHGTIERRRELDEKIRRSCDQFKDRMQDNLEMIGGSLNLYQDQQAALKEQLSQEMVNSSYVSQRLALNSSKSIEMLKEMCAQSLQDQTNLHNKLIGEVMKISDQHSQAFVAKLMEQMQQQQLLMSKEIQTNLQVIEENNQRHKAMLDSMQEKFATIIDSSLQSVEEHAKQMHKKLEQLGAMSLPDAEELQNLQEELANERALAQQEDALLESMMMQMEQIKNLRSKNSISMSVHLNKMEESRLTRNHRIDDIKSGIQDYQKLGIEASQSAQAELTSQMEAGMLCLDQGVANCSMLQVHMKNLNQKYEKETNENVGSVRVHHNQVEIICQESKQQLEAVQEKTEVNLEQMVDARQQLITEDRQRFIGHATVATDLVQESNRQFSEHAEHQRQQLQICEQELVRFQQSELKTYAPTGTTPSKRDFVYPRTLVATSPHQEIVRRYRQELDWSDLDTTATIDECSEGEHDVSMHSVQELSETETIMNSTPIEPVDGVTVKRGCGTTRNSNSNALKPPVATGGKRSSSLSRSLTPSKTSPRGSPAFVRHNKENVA
Outline: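 Drosophila S2 cells were exposed to compound over a three-log concentration range up to 100 μM, with treatments extending up to 7 h. Bipolar spindle formation was scored by immunofluorescence.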

[2] = molecular target: Kinesin-like protein KIF11 (Homo sapiens, UniProt P52732); experiment: Inhibition of human recombinant microtubule-activated KSP motor domain ATPase activity after 10 mins by end-point assay
HeLa [3] = experiment: Inhibition of bipolar spindle formation in human HeLa cells at 1 uM; assay type: functional, cell-based
Outline: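 HeLa cells were grown in MEM with Earle's BSS, 10% FBS, sodium bicarbonate and pyruvate at 37°C in 5% CO2. They were exposed to compound in DMSO for 4 h, with 0.1% DMSO as carrier control. Cells were fixed in −20°C methanol and immunostained for tubulin, with DNA counterstained. Bipolar spindle formation was scored in 100 mitotic cells per condition.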

HeLa [4] = experiment: Effect on interphase microtubule organization in human HeLa cells at 1 uM; assay type: functional, cell-based
Outline: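 HeLa cells were grown in MEM/Earle's BSS with 10% FBS at 37 °C and 5% CO2, then treated 4 h with 1 μM compound or 0.1% DMSO carrier. Cells were fixed in 100% MeOH at −20 °C and blocked in PBS-5% BSA. They were stained overnight at 4 °C with mouse anti-tubulin and for DNA, then imaged by epifluorescence with structured illumination.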

CCRF-CEM = experiment: Growth inhibition of human CCRF-CEM cells; assay type: functional
K562 = experiment: Growth inhibition of human K562 cells; assay type: functional
MOLT-4 = experiment: Growth inhibition of human MOLT4 cells; assay type: functional
[5] = Growth inhibition of human […] cells; assay type: functional
SR = experiment: Growth inhibition of human SR cells; assay type: functional
A549 = experiment: Growth inhibition of human A549 cells; assay type: functional
EKVX = experiment: Growth inhibition of human EKVX cells; assay type: functional
HOP-62 = experiment: Growth inhibition of human HOP62 cells; assay type: functional
NCI-H226 = experiment: Growth inhibition of human NCI-H226 cells; assay type: functional
NCI-H23 = experiment: Growth inhibition of human NCI-H23 cells; assay type: functional
NCI-H322M = experiment: Growth inhibition of human NCI-H322M cells; assay type: functional
NCI-H522 = experiment: Growth inhibition of human NCI-H522 cells; assay type: functional
COLO 205 = experiment: Growth inhibition of human COLO205 cells; assay type: functional
HCC 2998 = experiment: Growth inhibition of human HCC2998 cells; assay type: functional
HCT-116 = experiment: Growth inhibition of human HCT116 cells; assay type: functional
HCT-15 = experiment: Growth inhibition of human HCT15 cells; assay type: functional
HT-29 = experiment: Growth inhibition of human HT-29 cells; assay type: functional
SW-620 = experiment: Growth inhibition of human SW620 cells; assay type: functional
SF-268 = experiment: Growth inhibition of human SF268 cells; assay type: functional
SF-295 = experiment: Growth inhibition of human SF295 cells; assay type: functional
SF-539 = experiment: Growth inhibition of human SF539 cells; assay type: functional
SNB-19 = experiment: Growth inhibition of human SNB19 cells; assay type: functional
SNB-75 = experiment: Growth inhibition of human SNB75 cells; assay type: functional
U-251 = experiment: Growth inhibition of human U251 cells; assay type: functional
LOX IMVI = experiment: Growth inhibition of human LOXIMVI cells; assay type: functional
Malme-3M = experiment: Growth inhibition of human MALME-3M cells; assay type: functional
M14 = experiment: Growth inhibition of human M14 cells; assay type: functional
SK-MEL-2 = experiment: Growth inhibition of human SK-MEL-2 cells; assay type: functional
SK-MEL-28 = experiment: Growth inhibition of human SK-MEL-28 cells; assay type: functional
SK-MEL-5 = experiment: Growth inhibition of human SK-MEL-5 cells; assay type: functional
UACC-257 = experiment: Growth inhibition of human UACC257 cells; assay type: functional
UACC-62 = experiment: Growth inhibition of human UACC62 cells; assay type: functional
IGROV-1 = experiment: Growth inhibition of human IGROV1 cells; assay type: functional
OVCAR-3 = experiment: Growth inhibition of human OVCAR3 cells; assay type: functional
OVCAR-4 = experiment: Growth inhibition of human OVCAR4 cells; assay type: functional
OVCAR-5 = experiment: Growth inhibition of human OVCAR5 cells; assay type: functional
OVCAR-8 = experiment: Growth inhibition of human OVCAR8 cells; assay type: functional
SK-OV-3 [6] = experiment: Growth inhibition of human SKOV3 cells; assay type: functional
786-0 = experiment: Growth inhibition of human 786-0 cells; assay type: functional
ACHN = experiment: Growth inhibition of human ACHN cells; assay type: functional
CAKI-1 = experiment: Growth inhibition of human Caki1 cells; assay type: functional
SN12C = experiment: Growth inhibition of human SN12C cells; assay type: functional
TK-10 = experiment: Growth inhibition of human TK10 cells; assay type: functional
UO-31 = experiment: Growth inhibition of human UO31 cells; assay type: functional
SK-OV-3 [7] = experiment: Ratio of GI50 for human M14 cells to GI50 for human SK-OV-3 cells; assay type: functional

Sequence of Kinesin-like protein KIF11 (P52732 whole entry, the tested form may be a part): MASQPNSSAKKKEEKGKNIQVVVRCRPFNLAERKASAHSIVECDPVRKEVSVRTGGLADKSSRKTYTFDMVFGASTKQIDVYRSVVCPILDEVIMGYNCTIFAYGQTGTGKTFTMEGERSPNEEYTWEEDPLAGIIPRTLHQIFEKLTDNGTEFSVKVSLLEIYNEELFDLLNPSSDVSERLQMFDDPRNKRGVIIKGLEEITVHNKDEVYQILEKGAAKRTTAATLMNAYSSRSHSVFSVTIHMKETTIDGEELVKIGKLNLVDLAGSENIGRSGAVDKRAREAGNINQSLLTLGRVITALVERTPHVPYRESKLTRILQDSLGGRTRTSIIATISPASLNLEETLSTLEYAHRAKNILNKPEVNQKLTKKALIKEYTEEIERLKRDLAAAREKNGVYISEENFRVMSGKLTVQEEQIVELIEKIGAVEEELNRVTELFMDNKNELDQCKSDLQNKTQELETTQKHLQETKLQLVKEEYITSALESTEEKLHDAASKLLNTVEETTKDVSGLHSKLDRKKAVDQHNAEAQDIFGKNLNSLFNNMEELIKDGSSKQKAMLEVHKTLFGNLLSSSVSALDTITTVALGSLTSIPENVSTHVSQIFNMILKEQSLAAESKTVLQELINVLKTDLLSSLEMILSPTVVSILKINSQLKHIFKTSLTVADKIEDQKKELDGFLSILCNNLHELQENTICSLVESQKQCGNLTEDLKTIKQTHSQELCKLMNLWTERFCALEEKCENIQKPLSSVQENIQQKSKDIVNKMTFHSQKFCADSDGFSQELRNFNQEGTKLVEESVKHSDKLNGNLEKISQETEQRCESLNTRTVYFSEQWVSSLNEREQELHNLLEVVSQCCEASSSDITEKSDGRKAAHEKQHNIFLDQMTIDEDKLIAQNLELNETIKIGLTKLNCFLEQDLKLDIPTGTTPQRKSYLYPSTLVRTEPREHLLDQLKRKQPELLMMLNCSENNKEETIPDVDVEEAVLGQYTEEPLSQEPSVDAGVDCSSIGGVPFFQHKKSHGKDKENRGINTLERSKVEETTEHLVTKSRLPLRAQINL

With `COc1ccc(C(SC[C@@H](N)CO)(c2ccccc2)c2ccccc2)cc1` the inhibition [1] was “inactive”.
For `COc1ccc(C(SCCN)(c2ccccc2)c2ccccc2)cc1`, the IC50 [2] was 0.136 µM, the inhibition (HeLa [3]) was “Active” and the Activity (HeLa [4]) was “inactive”. For the same molecule, the inhibition [1] was “inactive”, the GI50 (CCRF-CEM) was 0.16 µM and the GI50 (K562) was 0.04 µM. The GI50 (MOLT-4) was 0.5 µM, the GI50 [5] was 0.31 µM and the GI50 (SR) was 0.13 µM. The GI50 (A549) was 0.1 µM, the GI50 (EKVX) was 0.39 µM and the GI50 (HOP-62) was 0.66 µM. It also gave a GI50 (NCI-H226) of 1.74 µM, a GI50 (NCI-H23) of 0.51 µM and a GI50 (NCI-H322M) of 0.06 µM. It also gave a GI50 (NCI-H522) of 0.04 µM, a GI50 (COLO 205) of 0.21 µM and a GI50 (HCC 2998) of 0.24 µM. It also gave a GI50 (HCT-116) of 0.04 µM, a GI50 (HCT-15) of 0.05 µM and a GI50 (HT-29) of 0.35 µM. The GI50 (SW-620) was 0.07 µM, the GI50 (SF-268) was 0.15 µM and the GI50 (SF-295) was 0.18 µM. It also gave a GI50 (SF-539) of 0.25 µM, a GI50 (SNB-19) of 0.34 µM and a GI50 (SNB-75) of 0.6 µM. For the same molecule, the GI50 (U-251) was 0.05 µM, the GI50 (LOX IMVI) was 0.5 µM and the GI50 (Malme-3M) was 0.22 µM. The GI50 (M14) was 0.03 µM, the GI50 (SK-MEL-2) was 0.06 µM and the GI50 (SK-MEL-28) was 0.64 µM. It also gave a GI50 (SK-MEL-5) of 0.05 µM, a GI50 (UACC-257) of 0.7 µM and a GI50 (UACC-62) of 0.4 µM. The GI50 (IGROV-1) was 0.15 µM, the GI50 (OVCAR-3) was 0.15 µM and the GI50 (OVCAR-4) was 1.4 µM. It also gave a GI50 (OVCAR-5) of 0.57 µM, a GI50 (OVCAR-8) of 0.12 µM and a GI50 (SK-OV-3 [6]) of 0.08 µM. For the same molecule, the GI50 (786-0) was 0.4 µM, the GI50 (ACHN) was 0.69 µM and the GI50 (CAKI-1) was 0.19 µM. For the same molecule, the GI50 (SN12C) was 0.13 µM, the GI50 (TK-10) was 1.56 µM and the GI50 (UO-31) was 0.5 µM. It also gave a RatioGI50 (SK-OV-3 [7]) of 1250.
